# Lmaj promast – Leishmania major promastigote growth inhibition | inhibition, % at 10 µM | 9% of 200,000 active | Leishmania major promastigotes, resazurin fluorescence viability; in the data active = inhibition above about 50%;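 also: promastigotes grown with compound for 44 hours at 28 °C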
# Rad51 HR inh – blocks human Rad51 in homologous recombination; Q06609; 0.085% of 200,000 active; hRad51 DNA strand exchange, fluorescence dequenching; inhibition, % at 10 µM;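 active = inhibition above 40% at the single screening dose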;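 also: 0% = DMSO control wells and 100% = blanks with heterologous ssDNA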
#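 Material: hRad51 filaments on single-stranded DNA; Reagent: Donor/quencher-labelled 47-bp dsDNA substrate; Compound: 10 µM final, single point; Schedule: 37 °C 15-min filament assembly, 30-min compound preincubation, 15-min exchange; Technique: FRET fluorescence, excitation 485 nm, emission 520 nm; Benchmarks: control wells and blank wells on each plate.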
# PMI activator – increases human mannose-6-phosphate isomerase activity | 0.005% of 190,000 active | activation factor at 20 µM | P34949 | purified human PMI, coupled resazurin fluorescence, 20 min; stronger effect = higher value; 1 = vehicle control, 0 substrate-free wells;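 active = activation factor of 2 or more at 20 µM, relative to plate controls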
# Target sequence (P34949 whole entry, looked up): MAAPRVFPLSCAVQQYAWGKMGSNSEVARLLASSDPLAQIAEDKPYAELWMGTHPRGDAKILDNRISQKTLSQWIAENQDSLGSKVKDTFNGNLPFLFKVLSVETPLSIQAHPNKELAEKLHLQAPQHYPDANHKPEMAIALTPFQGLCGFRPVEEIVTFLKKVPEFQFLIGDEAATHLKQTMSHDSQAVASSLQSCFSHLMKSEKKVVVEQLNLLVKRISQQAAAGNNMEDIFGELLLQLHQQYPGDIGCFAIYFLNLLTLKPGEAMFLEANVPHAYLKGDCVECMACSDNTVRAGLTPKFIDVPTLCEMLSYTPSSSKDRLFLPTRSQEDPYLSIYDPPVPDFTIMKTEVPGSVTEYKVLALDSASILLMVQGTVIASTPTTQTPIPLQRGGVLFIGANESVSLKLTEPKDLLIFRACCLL
# Calpain2 inh – blocks pig calpain II enzyme activity. purified calpain II, fluorogenic peptide substrate, 30 min. inhibition, % at 16 µM. 0.37% of 220,000 active. AID 1236;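 active = inhibition above about 50%, limit read from the data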
# PMI act hi M6P – activators of human phosphomannose isomerase at near-saturating mannose 6-phosphate; P34949; coupled PMI enzyme assay, resazurin fluorescence, 20 min; stronger effect = higher value; 1 = untreated enzyme, 0 = substrate-free blank; activation factor at 20 µM; 0.34% of 190,000 active;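 active = activation factor of 2 or more at 20 µM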
#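 Material: human phosphomannose isomerase with PGI, G6PDH, diaphorase coupling enzymes / Reagent: Man-6-P substrate 1.0 mM / Dosing: single compound dose of 20 µM, 1% DMSO final / Incubation: enzyme reaction with compound 20 min at room temperature / Signal: resorufin fluorescence (Ex 544/Em 590 nm) from resazurin via diaphorase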
# WT yeast gro inh – growth inhibition of WT yeast, mitochondrial fusion screen; mitochondrial fusion phenotypic screen, WT strain; inhibition, % at 10 µM; 2.1% of 190,000 active; AID 1362; in the data active = inhibition above about 58%; tested in S. cerevisiae
# * hit, by the source's call; i = inactive; x = no result shown. This is a sample that favours compounds with a hit; in the whole collection about 9.8% have one here.
SMILES,Lmaj promast,Rad51 HR inh,PMI activator,Calpain2 inh,PMI act hi M6P,WT yeast gro inh
O=C(c1ccc2c(c1)OCCO2)C1CCN(C(=O)c2ccc(F)c(F)c2)CC1,57.0*,0.3,1,-28.7,0.9,6.0
O=C(Nc1ccc2c(c1)OCCO2)c1cccc(S(=O)(=O)N2CCCCC2)c1,5.9,121.7*,0.7,2.0,0.8,7.4
Cc1ccccc1Cc1ccc(Cl)nn1,-7.4,-0.8,1.1,-12.6,1.1,-27.7
COc1cc(C(=O)NCC(=O)N/N=C(/C)c2cccs2)cc(OC)c1OC,65.1*,0.1,1,-4.1,1.1,-29.7
CCOc1ccc(OCCOCCNCCOC)cc1,70.0*,0.7,1.1,-0.5,1.1,-0.9
Cc1ccc(CN2CCN(CC3CC4C=CC3C4)CC2)cc1 (centres undefined),95.8*,x,0.9,-3.7,1,7.5
CSc1ccc(/C=C/C(=O)c2ccc(NC(C)=O)cc2)cc1,57.2*,-7.4,0.9,-40.6,0.9,21.3
Cc1cc(C)[n+](-c2ccc(C(C)C)cc2)c2[nH]c(=O)[nH]c(=O)c12,-3.0,x,1.3,i,1.2,0.5
N#C/C(=C\c1ccc(Cl)cc1)c1nc2ncccc2[nH]1,78.8*,-2.7,0.9,-89.7,0.8,45.3
COc1ccccc1NC(=O)N1CCN(c2ccnc3cc(Cl)ccc23)CC1,x,-10.0,x,24.5,x,x
COc1cc(/C=N/n2c(-c3ccc4c(c3)NC(=O)CO4)csc2=Nc2cccc(C)c2)ccc1O,91.6*,x,1,-81.2,1,29.9
Cc1ccc(C(=O)O/N=C/c2c(N3CCOCC3)n(C)c3ccccc23)cc1,98.4*,5.7,0.9,25.4,1,-26.6
COc1cccc(NC(=O)Nc2ccc3c(c2)N(C)C(=O)CS3)c1,59.1*,1.8,0.9,-20.9,0.9,0.5
CC(C)=NOc1cc(NC(=O)CCl)cc([N+](=O)[O-])c1,98.6*,7.8,1.1,11.3,1,12.7
Cc1ccc(C(=O)NC2CCCc3ccccc32)o1 (centres undefined),16.0,0.0,1,-1.3,0.8,3.6
O=C(O)COc1ccccc1-c1ccccc1,x,-6.9,x,-9.0,x,x
Cc1cc(C)cc(OCC(O)CN2CCN(Cc3ccc4c(c3)OCO4)CC2)c1 (centres undefined),90.3*,-0.1,1.3,6.7,1.3,11.7
COCc1cc(=O)[nH]c(Nc2nc3ccc(C)cc3o2)n1,99.2*,5.8,0.8,-4.9,0.8,34.6
C/C(=N\NC(=O)c1cccnc1)c1cccc([N+](=O)[O-])c1,0.7,10.7,1,-16.1,1,8.1
CC(C)(C)c1ccc(C2(C)NC(=O)N(CC(=O)NCc3cccs3)C2=O)cc1 (centres undefined),68.9*,-3.4,1,20.0,1,-0.9
O=Cc1cn(CC(=O)N2CCCCC2)c2ccccc12,-4.2,x,1.1,-13.1,1,-1.7
COc1ccccc1N1CCN(C(=O)c2ccc(NC(C)=O)cc2)CC1,-0.2,6.6,1,-15.6,1,-8.2
O=C(N/N=C/c1cn(-c2cccs2)nc1-c1ccccc1)c1ccccc1Br,13.0,1.7,0.8,-26.9,0.9,11.6
CC1N(C)c2cccc3cccc(c23)N1C,4.6,-2.9,0.7,i,0.4,50.5
O=C(COC(=O)c1ccc2c(=O)n3c(nc2c1)CCC3)Nc1ccc(OC(F)F)cc1,-2.6,18.1,1,-30.2,0.9,2.1
SMILES,Lmaj promast,Rad51 HR inh,PMI activator,Calpain2 inh,PMI act hi M6P,WT yeast gro inh
Cc1ccc(S(=O)(=O)CC(CN2CCCCC2)N2CCCCC2)cc1 (centres undefined),97.2*,-32.7,1,17.1,1.1,-23.7
CCOC(=O)/C(=C\c1cccnc1)C(=O)c1cc(C(C)=O)c(Nc2ccccc2)s1,100.2*,-1.9,0.9,-50.5,0.9,83.6*
O=C(N/N=C\c1ccc(Cl)cc1)C1=NOC2COC3(CCN(c4ccc([N+](=O)[O-])cc4)CC3)OCC12 (centres undefined),x,-5.7,x,-24.2,x,x
Oc1ccc(/C=N/Nc2nc(N3CCCCCC3)nc(N3CCCCCC3)n2)c(O)c1,8.3,-1.9,0.8,-77.4,0.8,74.2*
COc1ccccc1Nc1nc(N)nc(CN2CCc3ccccc3C2)n1,100.5*,-5.0,1.1,-16.7,1,-3.3
Cc1ccc(CN(c2ccc(C(=O)Nc3ccc4c(c3)OCO4)cc2)S(C)(=O)=O)cc1,-8.3,3.6,0.9,-43.3,1.1,-1.3
COCCNc1nnc(SCC(=O)Nc2cc(-c3ccccc3)nn2-c2ccccc2)s1,-5.1,x,0.8,-18.3,0.9,5.2
C=C(C)CSc1cc(C)nc2c(-c3ccccc3)c(C)nn12,x,17.6,x,28.4,x,x
Oc1ccc(C=Nc2ccc3ncccc3c2)c(O)c1,93.3*,1.0,0.3,-61.6,0.3,42.4
Cc1cccc(-n2c(SCc3ccc(C#N)cc3)nnc2-c2c[nH]c3ccccc23)c1,97.8*,-0.4,0.9,-66.2,0.9,10.7
CCc1ccc(C2CC(c3cccc(Cl)c3)n3nc(N)nc3N2)cc1 (centres undefined),54.3*,-0.7,0.8,-61.0,0.8,5.2
O=C(Cc1ccccc1)N/N=C/c1ccc(OC(=O)/C=C\c2ccco2)cc1,-7.8,-10.6,1.1,-8.0,1.1,-17.4
CC1CCCCN1C(=O)Cn1cnc2cc([N+](=O)[O-])ccc2c1=O (centres undefined),11.2,-14.5,1.1,15.2,1,10.3
O=C(Cn1c(=O)oc2cc(S(=O)(=O)N3CCCC3)ccc21)Nc1ccc(C(F)(F)F)cc1,52.1*,-9.2,1.2,-89.2,1.1,-2.2
Cc1ccc(Nc2c(-c3ccccn3)nc3cccc(C)n23)cc1,100.7*,-3.8,1.1,-17.6,1.2,73.2
CN=c1c([N+](=O)[O-])nn(-c2ccc3c(c2)OCCO3)n1O,43.3,9.7,1.1,1.8,1,-6.2
CCCCNC(=S)N/N=C/c1sccc1C,-5.0,5.9,0.9,21.7,0.9,10.8
COc1ccc([N+](=O)[O-])cc1/C=N/NC(=O)CNC(=O)c1cccc(F)c1,97.9*,x,0.9,-5.4,1.1,-22.8
O=[N+]([O-])c1ccc(/C=N/Nc2nc(-c3ccccc3)c3cc(Br)ccc3n2)o1,92.6*,x,1.1,-71.7,1.2,72.8
COc1cc2cc(C(c3nnnn3C3CCCC3)N3CCCCC3)c(=O)[nH]c2cc1OC (centres undefined),-1.5,-1.8,1,-106.6,1,-12.7
CCOC(=O)N1CCN(C(=O)CN(C)S(=O)(=O)c2ccc3c(c2)C(C)(C)C(=O)N3C)CC1,-0.4,x,1.1,14.3,1,67.6*
NNc1ccc(Cc2ccc(Cl)cc2Cl)nn1,91.0*,1.6,1.2,-11.1,1.2,3.0
Cc1[nH]n(-c2ccccc2)c(=O)c1C(c1cccc([N+](=O)[O-])c1)c1c(C)[nH]n(-c2ccccc2)c1=O,25.9,-11.0,0.9,-24.3,0.7,27.9
CCCCN1/C(=C/c2ccc3ccccc3[n+]2CC)Sc2ccccc21,100.4*,-127.1,0.6,-4.2,0.7,70.7

# Source: PubChem BioAssay (several laboratories)
